# Measured values taken from PubChem BioAssay AID1480 (NMMLSC, 2009).
# Some of the results follow. Values without a mark were called inactive.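 How the source made its calls: active means fluorescence in ABCG2-expressing cells above the plate's control-well mean plus 3 SD (cut at about 15 in these data); inactive means the rest.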
# Assay: green-channel fluorescence of compounds in IgMXP3 cells – cell-based, 488/530 nm, flow cytometry, artefact control for ABC transporter inhibitor project, confirmation (AID 1480)
# Details: compound autofluorescence 488/530 nm, at 6.6 µM, stronger effect = higher value
# Outline: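 Material – ABCG2-expressing drug-resistant IgMXP3 cells · Detection – flow cytometry, FL1 green emission · Read-out – compound-well median cell fluorescence minus DMSO-well median fluorescence · Compound dosing – single dose, test compound at 6.6 µM final · Probe or stimulus – no JC-1 substrate · Timing – Cell–compound exposure 10 min, 25 °C, end-over-end rotation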
smiles,measurement,value
COC(=O)COc1cc(C)cc2oc(=O)c3c(c12)CCCC3,fluorescence,1.36
